Experiments:
[1] = target: T1, Dual specificity protein phosphatase 1 (Mus musculus, UniProt P28563); test: Inhibition of histidine-tagged mouse MKP1 catalytic domain expressed in […]
T1 sequence (P28563 whole entry): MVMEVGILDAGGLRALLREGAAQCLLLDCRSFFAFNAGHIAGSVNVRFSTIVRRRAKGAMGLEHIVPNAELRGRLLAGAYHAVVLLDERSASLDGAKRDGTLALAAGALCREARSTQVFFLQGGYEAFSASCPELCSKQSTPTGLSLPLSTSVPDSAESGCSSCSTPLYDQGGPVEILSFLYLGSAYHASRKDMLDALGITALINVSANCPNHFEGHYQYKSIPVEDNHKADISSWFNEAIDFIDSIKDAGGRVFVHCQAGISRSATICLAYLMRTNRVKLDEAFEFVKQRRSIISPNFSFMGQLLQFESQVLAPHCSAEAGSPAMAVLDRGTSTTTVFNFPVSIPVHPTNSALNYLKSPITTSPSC

[2] = target: T2, M-phase inducer phosphatase 2 (Homo sapiens, UniProt P30305); test: Inhibition of histidine-tagged human recombinant Cdc25B catalytic domain expressed in Escherichia coli
T2 sequence (P30305 whole entry): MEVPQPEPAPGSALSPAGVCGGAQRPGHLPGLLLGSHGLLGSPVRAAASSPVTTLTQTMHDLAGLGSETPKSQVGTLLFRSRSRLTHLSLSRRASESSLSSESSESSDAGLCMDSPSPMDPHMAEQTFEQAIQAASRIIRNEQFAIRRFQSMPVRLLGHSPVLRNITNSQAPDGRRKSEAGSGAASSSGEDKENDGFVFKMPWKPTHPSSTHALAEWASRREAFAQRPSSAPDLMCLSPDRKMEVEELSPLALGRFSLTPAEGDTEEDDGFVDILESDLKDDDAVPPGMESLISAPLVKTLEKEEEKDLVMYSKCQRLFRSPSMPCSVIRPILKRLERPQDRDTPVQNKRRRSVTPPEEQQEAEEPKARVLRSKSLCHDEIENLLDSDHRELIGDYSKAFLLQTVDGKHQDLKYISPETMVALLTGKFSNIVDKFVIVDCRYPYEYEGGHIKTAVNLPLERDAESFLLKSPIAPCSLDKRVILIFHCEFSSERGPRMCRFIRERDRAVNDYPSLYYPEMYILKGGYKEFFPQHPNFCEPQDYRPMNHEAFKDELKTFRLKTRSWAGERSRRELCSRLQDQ

[3] = target: T3, Dual specificity protein phosphatase 6 (Rattus norvegicus, UniProt Q64346); test: Inhibition of histidine-tagged rat recombinant MKP3 catalytic domain expressed in Escherichia coli BL21(DE3)
T3 sequence (Q64346 whole entry): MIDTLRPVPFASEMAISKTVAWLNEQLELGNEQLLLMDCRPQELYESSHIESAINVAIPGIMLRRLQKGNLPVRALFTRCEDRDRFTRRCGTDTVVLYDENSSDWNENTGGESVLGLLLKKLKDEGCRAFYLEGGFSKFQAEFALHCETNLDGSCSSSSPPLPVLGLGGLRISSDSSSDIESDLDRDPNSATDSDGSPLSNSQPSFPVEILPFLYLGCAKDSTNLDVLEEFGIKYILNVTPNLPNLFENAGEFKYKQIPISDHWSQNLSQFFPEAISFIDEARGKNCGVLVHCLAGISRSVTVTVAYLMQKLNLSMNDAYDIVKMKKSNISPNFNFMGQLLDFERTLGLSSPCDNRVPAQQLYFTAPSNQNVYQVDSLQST
Procedure, shortened: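 Recombinant MKP-3 was expressed from a bacterial plasmid. Phosphatase activity was read from O-methyl fluorescein phosphate hydrolysis in a 25 μL final mixture, incubated 20 or 60 min at ambient temperature. Product fluorescence was read at excitation 485 nm and emission 530 nm. IC50 came from at least six inhibitor concentrations.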

Measured: IC50

Cc1c(NCC=O)c(O)c2ccccc2c1O [2-(2-hydroxyethylamino)-3-methylnaphthalene-1,4-dione]
> 50 µM: all assays above

O=CCNc1cc(O)c2ccccc2c1O [2-(2-hydroxyethylamino)naphthalene-1,4-dione]
> 50 µM: all assays above
